# Screening results: PubChem BioAssay, Johns Hopkins Ion Channel Center
# TRPC6 inhibitor: blocks the mouse TRPC6 cation channel | Q61143 | HEK293-TRPC6, membrane potential dye, ACh-evoked depolarization; active compounds read low | B-score at 10 µM | hit rate 1.1% among 310,000 | AID 2553;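 active means B-score under library mean minus 3 SD, initial fluorescence not abnormally high, positive integrated signal ratio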;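 further: B-score derived from integrated fluorescence ratio over the kinetic read; more negative B-score means stronger inhibition of depolarization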
# TRPC4 act: TRPC4 (mouse) channel activation | HEK293 TRPC4beta/mu-opioid, Fluo4 calcium fluorescence; active compounds read high | AID 2237 | Q9QUQ5 | hit rate 0.49% among 310,000 | B-score at 10 µM;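 active means B-score above 5 SD of library B-scores, and initial fluorescence ratio not above library mean plus 5 SD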;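 further: positive B-score marks a calcium rise read as TRPC4 activation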
#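 Test system: HEK293 cells stably co-expressing mouse TRPC4beta and mu-opioid receptor | Schedule: Fluo4 dye loading 45 min at room temperature, 110 s recording | Measured by: Kinetic Fluo4 calcium fluorescence, 5 s baseline at 1 Hz | Evaluation: B score of integrated ratio | Controls: Buffer (low) and maximal DAMGO (high)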
# TRPC6 activator: activates the mouse TRPC6 cation channel. AID 2550. hit rate 0.13% among 310,000. HEK293-TRPC6 membrane potential dye fluorescence; active compounds read high. B-score at 10 µM;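 active means B-score of the integrated fluorescence ratio above library mean plus 3 SD, and starting fluorescence ratio within library mean plus 5 SD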;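 further: higher score means more depolarization so channel activation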
# TRPC4 block: TRPC4 (mouse) channel inhibition; HEK293 TRPC4beta/mu-opioid, DAMGO-evoked Fluo4 calcium flux; active compounds read low; B-score at 10 µM; hit rate 0.39% among 300,000;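 active means B-score over 3 SD under the library average, no early fluorescence shift, positive overall ratio signal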
#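 Assay system – HEK293 line stably carrying TRPC4beta and mu-opioid receptor · Doses – single dose · Detection – Fluo4 calcium-dye fluorescence, kinetic read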
# TRPC4 potent: TRPC4 (mouse) allosteric potentiation. Q9QUQ5. HEK293 TRPC4beta/mu-opioid, DAMGO EC20, Fluo-4 Ca2+ flux; active compounds read high. B-score at 10 µM. hit rate 0.42% among 310,000. AID 2227;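 active means B-score of calcium response area above 5 SD of library B-scores, with initial fluorescence ratio within 5 SD of library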;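 further: B-score of integrated fluorescence ratio over time as area under calcium response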
# Starred values were filed as active, the others as inactive; i = inactive. This is a sample that favours compounds with a hit; in the whole collection about 2.3% have one here.
SMILES,TRPC6 inhibitor,TRPC4 act,TRPC6 activator,TRPC4 block,TRPC4 potent
Clc1ccc2c(c1)C(c1ccccc1Cl)=NCc1nnc(N3CCN(CCSc4ccccc4)CC3)n1-2,i,i,i,i,i
CCn1c(P(C)(=O)O)nc2cc(NC(=O)c3ccccc3F)ccc21,i,i,i,i,i
NS(=O)(=O)OC(CCc1ccccc1)C(Cl)(Cl)Cl (stereo not given),i,i,i,i,12*
CCc1nccc2c1[nH]c1ccccc12,i,i,i,-6*,i
COc1ccc(CNCCc2cccc(F)c2)c2ccccc12,i,57*,i,i,i
O=C(Cc1ccccc1)N1CCN(Cc2cccc(Br)c2)CC1,i,i,i,-5*,i
CC(C)(C)C(=O)c1cn(Cc2ccccc2)c2ccccc12,i,i,i,i,i
Cc1cc(NCCN)nc2ccccc12,i,i,i,i,28*
Cc1ccc(CN2C3CCCC2CC(NC(=S)NCc2ccccc2)C3)cc1 (stereo not given),i,i,i,-8*,i
O=c1[nH]c(=O)n(Cc2ccco2)c(O)c1C=NC1CCN(Cc2ccccc2)CC1,i,i,i,i,i
Cc1ccnc(-n2c(-c3ccco3)nc3ccccc3c2=O)c1,i,i,i,i,i
O=C1NC(=S)N(c2ccccc2)C(=O)C1C(c1ccncc1)C1C(=O)NC(=S)N(c2ccccc2)C1=O (stereo not given),i,i,i,i,i
N=c1n(CCO)c2ccccc2n1Cc1ccccc1,i,i,i,-7*,i
O=c1cccc2n1CC1CC2CN(c2ncnc3c2cnn3-c2ccccc2)C1 (stereo not given),i,i,i,i,i
COc1ccc(CC2c3cc(OC)c(OC)cc3CCN2C)cc1O (stereo not given),i,i,i,i,i
CC1(C)N2CC3([N+](=O)[O-])CN1CC([N+](=O)[O-])(C2)C3,i,i,i,i,i
CCCC(C)C1(CC)C(=O)NC(=Nc2ccc(OC)cc2)NC1=O (stereo not given),i,i,i,i,i
CCN1CCN(Cc2cc(Br)cc(Br)c2O)CC1,i,200*,i,i,i
Cc1c(C(=O)N2CCC3(CC2)OCCO3)sc2ncnc(N3CCc4ccccc4C3)c12,i,i,i,i,i
COc1ccc(CNCCc2ccc3c(c2)OCO3)cc1Br,i,107*,i,i,i
O=C(O)[C@H]1NC[C@H]2C[C@H]21,i,i,i,i,i
N=c1c[n+](CC23CC4CC(CC(C4)C2)C3)[n-]o1,i,211*,i,i,i
Clc1ccc(OCC#CCN2CCCC2)cc1,i,i,i,i,24*
COc1ccc(Br)cc1CNCCc1ccc2c(c1)OCO2,i,i,i,i,i
O=c1c2ccccc2nc(-c2ccccc2Cl)n1-c1cccc(O)c1,i,i,i,i,i
SMILES,TRPC6 inhibitor,TRPC4 act,TRPC6 activator,TRPC4 block,TRPC4 potent
CCn1ccnc1CN1CCCC(C(=O)c2cc(Cl)ccc2OC)C1 (stereo not given),i,i,i,i,i
Cc1ccc2c(c1)C1CN(C)CCC1N2C(=O)c1cn(-c2ccccc2)nc1-c1ccccc1 (stereo not given),i,i,i,i,23*
N#Cc1ccc(N2CCNCC2)c(F)c1,i,53*,i,i,i
CCc1nc2ccccc2c(=O)n1-c1ccccc1[N+](=O)[O-],i,i,i,i,i
Clc1ccc2c(c1)C(c1ccccc1Cl)=NCc1nnc(N3CCN(CCOc4ccccc4)CC3)n1-2,i,i,i,i,29*
N#CCCn1cc(C(=O)Nc2ccccc2Cl)c(-c2ccc(F)cc2)n1,i,i,i,i,i
CN(C)C1(CNC(=O)c2ccc(Cl)c(S(=O)(=O)NCc3ccco3)c2)CCCCC1,i,73*,i,i,i
Cc1cc(-c2ccccc2)cc(C)[n+]1Cc1ccccc1,i,106*,i,i,i
CCOC(=O)c1ccc(-[n+]2c(-c3ccccc3)cc(-c3ccccc3)cc2-c2ccccc2)cc1,i,i,i,i,i
Cc1ncc([N+](=O)[O-])n1CCOC(N)=O,i,i,i,i,i
Clc1cccc(C2NCCc3[nH]cnc32)c1 (stereo not given),i,50*,i,i,i
CCOC(=O)C1(CCc2ccccc2)CCN(Cc2ccc(NC(C)=O)cc2)CC1,i,104*,i,i,i
